Reference: ChEMBL document CHEMBL1152545, “Fluorinated indazoles as novel selective inhibitors of nitric oxide synthase (NOS): synthesis and biological evaluation” (Bioorg Med Chem, 2009)

Tests used:
[1] = target: T1, Nitric oxide synthase 1 (Homo sapiens, UniProt P29475); assay: Inhibition of NOS1
[2] = target: T1, Nitric oxide synthase 1; assay: Inhibition of recombinant NOS1 assessed as citrulline formation
[3] = target: Nitric oxide synthase, inducible (Rattus norvegicus) (UniProt Q06518); assay: Inhibition of Wistar rat NOS2 assessed as L-[3H]citrulline formation at 1 mM by liquid scintillation counting relative to control in presence of EDTA
Summary of the method: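 NOS-II source: lung homogenate (0.1 g/mL, Tris/DTT/protease inhibitors, pH 7.6, 2500g supernatant) from male Wistar rats 6 h after iv LPS 10 mg/kg in saline. 10 µL sample incubated 30 min at 37 °C with 10 µM L-arginine plus 40 nM L-3H-arginine, H4-biopterin, FAD, CaCl2, 10 mM EDTA; NADPH started reaction. Compound 1 mM; three experiments in triplicate; mean ± SEM.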

[4] = target: Nitric oxide synthase, inducible (Homo sapiens, UniProt P35228); assay: Inhibition of NOS2
Summary of the method: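 NOS-II source was lung homogenate (2500g supernatant) from male Wistar rats killed 6 h after iv LPS 10 mg/kg. Incubation ran 30 min at 37 °C, pH 7.6, with 10 µM L-arginine, 40 nM L-3H-arginine, cofactors and 0.75 mM NADPH, plus 10 mM EDTA to exclude NOS-I. Read-out was 3H-citrulline formed. Compounds were tested at 1 mM, or 0.1–1 mM for dose-response, in three experiments run in triplicate.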

[5] = target: Nitric oxide synthase, inducible (Rattus norvegicus) (UniProt Q06518); assay: Inhibition of Wistar rat NOS2 assessed as enzyme activity at 0.5 mM by liquid scintillation counting relative to control in presence of EDTA; set-up: scale not given: the % may be the effect or the level left
Summary of the method: (§1)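 Lung homogenate (0.1 g/mL, pH 7.6 Tris with protease inhibitors, 2500g supernatant) from male Wistar rats given 10 mg/kg LPS iv in saline 6 h before. L-3H-arginine (40 nM, plus 10 µM L-arginine) to L-3H-citrulline conversion, 0.75 mM NADPH, 30 min at 37 °C, 10 mM EDTA. Compound at 0.1, 0.5 or 1 mM. Three experiments in triplicate.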

[6] = target: Nitric oxide synthase, inducible (Rattus norvegicus) (UniProt Q06518); assay: Inhibition of Wistar rat NOS2 assessed as enzyme activity at 0.1 mM by liquid scintillation counting relative to control in presence of EDTA; set-up: scale not given: the % may be the effect or the level left; summary of the method: as §1
[7] = target: Nitric oxide synthase, inducible (Rattus norvegicus) (UniProt Q06518); assay: Inhibition of Wistar rat NOS2 assessed as enzyme activity at 1 mM by liquid scintillation counting relative to control in presence of EDTA; set-up: scale not given: the % may be the effect or the level left; summary of the method: as §1
[8] = target: Nitric oxide synthase, inducible (Rattus norvegicus) (UniProt Q06518); assay: Inhibition of Wistar rat NOS2 assessed as L-[3H]citrulline formation by liquid scintillation counting relative to control in presence of EDTA; summary of the method: as §1

Nitric oxide synthase, inducible, sequence (P35228 whole entry): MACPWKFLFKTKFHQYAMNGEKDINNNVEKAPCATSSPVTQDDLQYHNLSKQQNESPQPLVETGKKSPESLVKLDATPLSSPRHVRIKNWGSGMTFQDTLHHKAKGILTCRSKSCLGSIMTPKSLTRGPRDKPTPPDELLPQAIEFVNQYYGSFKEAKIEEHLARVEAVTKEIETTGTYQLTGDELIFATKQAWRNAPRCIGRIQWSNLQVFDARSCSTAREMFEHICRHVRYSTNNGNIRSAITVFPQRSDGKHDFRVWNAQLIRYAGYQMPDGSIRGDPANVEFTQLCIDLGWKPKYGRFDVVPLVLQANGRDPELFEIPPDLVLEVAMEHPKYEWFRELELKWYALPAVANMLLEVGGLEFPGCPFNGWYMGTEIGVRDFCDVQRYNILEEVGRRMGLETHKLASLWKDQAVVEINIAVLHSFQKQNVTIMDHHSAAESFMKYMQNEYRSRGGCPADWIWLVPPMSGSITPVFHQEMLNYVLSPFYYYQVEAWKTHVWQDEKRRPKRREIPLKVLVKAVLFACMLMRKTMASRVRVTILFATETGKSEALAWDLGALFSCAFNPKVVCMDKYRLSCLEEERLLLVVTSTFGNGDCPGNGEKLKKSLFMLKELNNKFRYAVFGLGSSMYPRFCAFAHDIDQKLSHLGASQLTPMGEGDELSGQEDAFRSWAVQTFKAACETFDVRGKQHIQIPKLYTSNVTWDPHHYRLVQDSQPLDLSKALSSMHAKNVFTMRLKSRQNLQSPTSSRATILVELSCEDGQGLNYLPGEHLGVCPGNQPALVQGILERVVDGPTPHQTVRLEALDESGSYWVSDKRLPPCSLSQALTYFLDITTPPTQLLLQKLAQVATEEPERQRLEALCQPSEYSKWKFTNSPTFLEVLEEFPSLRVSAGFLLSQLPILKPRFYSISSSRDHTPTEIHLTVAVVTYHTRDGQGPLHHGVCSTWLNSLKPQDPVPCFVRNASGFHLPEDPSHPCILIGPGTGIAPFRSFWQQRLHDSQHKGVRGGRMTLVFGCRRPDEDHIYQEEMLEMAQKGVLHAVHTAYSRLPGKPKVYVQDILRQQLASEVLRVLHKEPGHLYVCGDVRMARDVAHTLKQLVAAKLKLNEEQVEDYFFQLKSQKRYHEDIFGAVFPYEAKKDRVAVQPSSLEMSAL
T1 sequence (P29475 whole entry): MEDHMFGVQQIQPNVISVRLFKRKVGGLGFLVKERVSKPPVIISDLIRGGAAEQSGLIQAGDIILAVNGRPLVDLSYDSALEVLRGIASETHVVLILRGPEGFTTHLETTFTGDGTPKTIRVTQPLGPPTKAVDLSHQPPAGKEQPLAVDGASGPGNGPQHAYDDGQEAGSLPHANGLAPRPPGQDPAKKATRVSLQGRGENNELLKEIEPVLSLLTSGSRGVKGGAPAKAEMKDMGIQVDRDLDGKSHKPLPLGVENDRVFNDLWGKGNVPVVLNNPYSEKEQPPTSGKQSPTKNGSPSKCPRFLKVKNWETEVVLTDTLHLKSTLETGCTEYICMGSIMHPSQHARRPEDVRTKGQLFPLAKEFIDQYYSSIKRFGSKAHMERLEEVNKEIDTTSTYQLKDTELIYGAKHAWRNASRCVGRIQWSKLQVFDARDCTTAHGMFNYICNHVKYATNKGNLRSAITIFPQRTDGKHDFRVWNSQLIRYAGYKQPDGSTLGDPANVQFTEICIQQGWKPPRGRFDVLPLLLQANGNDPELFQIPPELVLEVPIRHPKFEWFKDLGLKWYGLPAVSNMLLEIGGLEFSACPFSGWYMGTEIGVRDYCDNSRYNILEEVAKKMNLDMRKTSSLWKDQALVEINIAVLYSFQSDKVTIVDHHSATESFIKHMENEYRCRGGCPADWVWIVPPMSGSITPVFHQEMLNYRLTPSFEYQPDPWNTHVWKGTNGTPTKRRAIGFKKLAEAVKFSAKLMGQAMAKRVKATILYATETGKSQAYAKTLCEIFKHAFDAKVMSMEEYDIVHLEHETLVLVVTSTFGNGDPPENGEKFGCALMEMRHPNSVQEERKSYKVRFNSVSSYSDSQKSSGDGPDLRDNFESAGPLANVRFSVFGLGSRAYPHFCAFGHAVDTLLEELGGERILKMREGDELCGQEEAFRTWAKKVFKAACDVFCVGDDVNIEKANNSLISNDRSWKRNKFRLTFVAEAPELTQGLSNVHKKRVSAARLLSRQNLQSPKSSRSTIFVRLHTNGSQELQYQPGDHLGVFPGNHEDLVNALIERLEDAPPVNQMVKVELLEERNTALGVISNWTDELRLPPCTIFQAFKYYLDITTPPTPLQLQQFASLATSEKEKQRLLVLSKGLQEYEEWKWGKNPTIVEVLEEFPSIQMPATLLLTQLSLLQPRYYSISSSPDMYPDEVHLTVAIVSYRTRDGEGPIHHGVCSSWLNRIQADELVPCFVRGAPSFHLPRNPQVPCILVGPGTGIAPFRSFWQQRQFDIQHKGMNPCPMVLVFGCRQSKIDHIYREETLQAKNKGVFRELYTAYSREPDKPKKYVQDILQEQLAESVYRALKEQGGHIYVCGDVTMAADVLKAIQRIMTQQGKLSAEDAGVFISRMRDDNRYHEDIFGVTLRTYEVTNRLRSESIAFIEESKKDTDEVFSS
Nitric oxide synthase, inducible (Rattus norvegicus), sequence (Q06518 whole entry): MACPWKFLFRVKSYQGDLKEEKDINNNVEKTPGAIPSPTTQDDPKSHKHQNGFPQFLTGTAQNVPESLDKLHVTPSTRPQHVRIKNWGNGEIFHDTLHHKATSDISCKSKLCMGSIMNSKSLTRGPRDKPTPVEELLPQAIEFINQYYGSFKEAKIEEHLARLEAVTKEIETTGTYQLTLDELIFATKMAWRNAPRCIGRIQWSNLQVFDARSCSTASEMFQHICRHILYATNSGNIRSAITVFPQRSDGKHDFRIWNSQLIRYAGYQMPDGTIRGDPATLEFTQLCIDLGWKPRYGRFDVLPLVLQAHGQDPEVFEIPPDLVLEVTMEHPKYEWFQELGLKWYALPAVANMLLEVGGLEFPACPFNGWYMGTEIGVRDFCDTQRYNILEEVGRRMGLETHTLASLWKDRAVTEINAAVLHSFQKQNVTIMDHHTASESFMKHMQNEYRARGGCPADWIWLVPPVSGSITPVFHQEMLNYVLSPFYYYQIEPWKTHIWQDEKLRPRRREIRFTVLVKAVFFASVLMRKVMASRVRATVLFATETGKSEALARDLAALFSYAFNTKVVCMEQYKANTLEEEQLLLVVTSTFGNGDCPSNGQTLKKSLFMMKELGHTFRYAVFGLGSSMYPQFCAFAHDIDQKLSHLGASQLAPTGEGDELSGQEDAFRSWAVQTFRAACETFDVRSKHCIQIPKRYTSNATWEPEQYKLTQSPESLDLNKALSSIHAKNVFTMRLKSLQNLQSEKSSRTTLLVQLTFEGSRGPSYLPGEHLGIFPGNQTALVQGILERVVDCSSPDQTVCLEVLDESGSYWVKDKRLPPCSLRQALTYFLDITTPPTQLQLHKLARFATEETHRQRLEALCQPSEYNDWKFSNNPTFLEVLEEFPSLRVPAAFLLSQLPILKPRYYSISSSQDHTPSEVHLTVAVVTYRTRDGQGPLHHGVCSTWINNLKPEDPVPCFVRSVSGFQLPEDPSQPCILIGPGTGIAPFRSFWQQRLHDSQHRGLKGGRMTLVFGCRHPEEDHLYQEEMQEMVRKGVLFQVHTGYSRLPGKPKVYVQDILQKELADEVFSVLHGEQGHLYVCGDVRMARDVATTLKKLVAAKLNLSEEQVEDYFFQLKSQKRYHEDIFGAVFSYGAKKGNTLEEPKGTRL

O=[N+]([O-])c1ccc2c(Cl)n[nH]c2c1
IC50 [1]: 158 µM

Nc1ccc2cn[nH]c2c1
IC50 [2]: > 1000 µM

Cc1n[nH]c2c1C(=O)CC(C)(C)C2
inhibition [3]: 22%

Fc1c(F)c(F)c2c(C(F)(F)F)n[nH]c2c1F
inhibition [3]: 21%

Brc1ccc2[nH]ncc2c1
IC50 [1]: 72 µM

Brc1cccc2cn[nH]c12
IC50 [1]: 14 µM

O=[N+]([O-])c1cccc2[nH]ncc12
IC50 [1]: 3.1 µM

c1ccc2[nH]ncc2c1 [INDAZOLE]
IC50 [2]: 178 µM

Cn1nc(Br)c2cccc([N+](=O)[O-])c21
inhibition [3]: 10%

Nc1cccc2cn[nH]c12
IC50 [2]: 115 µM

Brc1ccc2cn[nH]c2c1
IC50 [1]: 4.3 µM

O=[N+]([O-])c1ccc2cn[nH]c2c1
IC50 [1]: 32 µM

O=c1[nH][nH]c2ccccc12
IC50 [2]: > 1000 µM

Oc1n[nH]c2c(F)c(F)c(F)c(F)c12
inhibition [3]: 6%

CC1(C)CC(=O)c2cn[nH]c2C1
inhibition [3]: 2%

O=[N+]([O-])c1ccc2[nH]ncc2c1
IC50 [1]: 47 µM

Cn1cc2cccc([N+](=O)[O-])c2n1
inhibition [3]: 36%

Ic1ccc2[nH]ncc2c1
IC50 [1]: 37 µM

Cn1ncc2cccc([N+](=O)[O-])c21
inhibition [3]: 25%

Nc1ccc2[nH]ncc2c1
IC50 [2]: > 1000 µM

O=[N+]([O-])c1cccc2c(Br)n[nH]c12
IC50 [1]: 0.17 µM
IC50 [4]: 0.29 µM
inhibition [3]: 97%

Clc1cccc2[nH]ncc12
IC50 [1]: 44 µM

O=[N+]([O-])c1cccc2cn[nH]c12 [7-NITROINDAZOLE]
IC50 [4]: 5.8 µM
inhibition [3]: 84%

Ic1cccc2[nH]ncc12
IC50 [1]: 17 µM

Cc1n[nH]c2c(F)c(F)c(F)c(F)c12
inhibition [3]: 83%

Cc1n[nH]c2c1C(=O)CCC2
inhibition [3]: 4%

Brc1cccc2[nH]ncc12
IC50 [1]: 2.4 µM

Clc1cccc2cn[nH]c12
IC50 [1]: 4.2 µM

Cn1nc2c([N+](=O)[O-])cccc2c1Br
inhibition [3]: 7%

Clc1ccc2cn[nH]c2c1
IC50 [1]: 22 µM

Fc1c(F)c(F)c(-c2n[nH]c3c(F)c(F)c(F)c(F)c23)c(F)c1F
Activity [5]: 58%
Activity [6]: 90%
Activity [7]: 20%
IC50 [4]: 400 µM
inhibition [3]: 80%
inhibition [8]: Dose-dependent effect

O=C1CCCc2[nH]ncc21
inhibition [3]: 23%

Clc1ccc2[nH]ncc2c1
IC50 [1]: 59 µM

Fc1c(F)c(F)c2c(-c3ccccc3)n[nH]c2c1F
inhibition [3]: 37%

CC12CCC(C3C=NN=C31)C2(C)C (racemic)
inhibition [3]: 20%

Clc1n[nH]c2ccccc12
IC50 [2]: 100 µM

CCc1n[nH]c2ccccc12
IC50 [2]: 310 µM
